Six compounds from publication PMC5592695 (Journal of medicinal chemistry, 2016) can be followed below.

Series [1] has as its system R4A monoclonal antibody (anti-dsDNA) binding to DWEYS peptide. In words: Competitive inhibition ELISA: R4A antibody binding to DWEYS-coated plates. Further details: species or system mouse. The essentials: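 D-DWEYS peptide at 20 µg/mL in PBS pH 7.2 coated overnight at 37 °C, uncovered; blocked with 3% BSA/PBS 1 h at 37 °C. R4A (20 µg/mL) preincubated with test compound at varying concentrations 1 h at 37 °C, then added to washed wells 1 h at 37 °C. AP-goat anti-mouse IgG 1:1000, 1 h RT; pNPP substrate 30–60 min; absorbance at 405 nm.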
On the technique in general: In an ELISA, binding on a coated surface is turned into a signal by an enzyme label.

For series [2], the system named is R4A antibody binding to murine glomeruli. In words: Kidney glomeruli R4A binding assay. Conditions: R4A 20 µg/mL preincubated with compound at 50 µM. Further details: species or system mouse. Summed up: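 Glomeruli isolated from mice and adhered to glass slides. R4A was preincubated with test compound for 1 h at 37 °C, then applied to the glomeruli for 1 h at room temperature. Slides were washed with PBS. Bound antibody was detected with FITC-conjugated anti-mouse IgG and imaged by fluorescence microscopy.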

Series [3] in a line: Preliminary pharmacokinetics after intravenous or oral dosing. The format is in vivo. Particulars: iv 1 mg/kg or oral gavage 10 mg/kg, male CD-1 mice.
Series [4] relates to NZB/W F1 mice (SLE model). Put plainly: NZB/W F1 lupus model efficacy testing. It counts as in vivo, mouse. Summed up:
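Female NZB/W F1 mice, randomised to groups (initially n = 10/group), dosed from 22 weeks of age, before severe proteinuria, with test compound or vehicle at 5 mg kg−1 day−1 as two daily ip injections (2.5 mL/kg each). Weekly body weight; proteinuria every 2 weeks; serum stored at −70 °C. Blinded kidney histology scored glomerular sclerosis, cellularity, crescents and interstitial inflammation.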

The subject of series [5] is R4A antibody neurotoxicity in hippocampal neurons. In words: Neurotoxicity model: R4A injected into hippocampus, TUNEL staining. The format is in vivo. Particulars: R4A 20 µg/mL preincubated with 50 µM compound, injected into mouse hippocampus. The essentials:
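Male C57BL/6 mice (30–34 g) under 2.5% avertin ip received a 2 µL stereotaxic injection into the dorsal hippocampus (CA1) of R4A (20 µg/mL) preincubated with vehicle or test compound (50 µM).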

The mark [6] stands for this setting: 5 mg/kg chronic dosing, NZB/W F1 mice, versus vehicle.

Regarding `Cc1c(O)cccc1C(=O)N[C@@H](CSc1ccccc1)[C@H](O)CN1C[C@H]2CCCC[C@H]2C[C@H]1C(=O)NC(C)(C)C` [Compound 2, nelfinavir, reference compound], in series [1], the “Inhibition of R4A / anti-dsDNA antibody binding in ELISA (qualitative)” value was “dose-dependently inhibited the binding of anti-dsDNA antibodies to target antigens”. Also, in series [2], the “R4A binding to glomerular antigens” value is recorded as “diminished binding to glomerular antigens”.
As to `Cc1cccc(C)c1OCC(=O)N[C@@H](Cc1ccccc1)[C@@H](O)C[C@H](Cc1ccccc1)NC(=O)[C@H](C(C)C)N1CCCNC1=O` [Compound 3, lopinavir], the “Inhibition of R4A / anti-dsDNA antibody binding in ELISA (qualitative)” value in series [1] is recorded as “dose-dependently inhibited the binding of anti-dsDNA antibodies to target antigens”.
For the compound `CC(C)(C)NC[C@@H]1CC2CCCCC2CN1C[C@@H](O)[C@H](Cc1ccccc1)NC[C@H](CCN)NCC1Nc2ccccc2CC1O` (stereo partly drawn) [Compound 5, 2-{[3-Amino-1-({1-benzyl-3-[3-(tert-butylamino-methyl)-octahydro-isoquinolin-2-yl]-2-hydroxy-propylamino}-methyl)-propylamino]-methyl}-1,2,3,4-tetrahydro-quinolin-3-ol], in series [3], the “PK profile (comparative)” value was “exhibited the best PK profile” and the “Tolerability in PK study” value was “well tolerated at the administered dose levels”. Moreover, in series [2], the “R4A binding to glomerular antigens” value is “decreased the binding of R4A to kidney tissue”. For the same compound, the Onset of disease result in series [4] (5 mg kg−1 day−1 b.i.d. ip, NZB/W F1 mice) is given as “delayed onset of disease (26–36 weeks)”. For the same compound, the “Body weights versus vehicle” value in series [4] (5 mg kg−1 day−1 in two daily ip injections, female NZB/W F1 mice from 22 weeks of age) is “similar”. In series [4] (setting [6]), the Kidney histology entry was “preserved histology” and the “Mouse IgG staining (autoantibody deposition) in glomeruli” value is given as “significantly less staining for mouse IgG”. In addition, the “Serum anti-DWEYS reactivity” value in series [4] (5 mg/kg chronic dosing, NZB/W F1 mice, versus vehicle sera) is “higher anti-DWEYS reactivity”. Moreover, in series [4] (blinded histopathology, 60 weeks, versus vehicle, p < 0.05), the “Combined kidney pathology score” value is recorded as “significantly lower standard combined pathology scores”. For the same compound, the “Neurotoxic effect of R4A (TUNEL staining, neuronal apoptosis)” value in series [5] was “abrogated this neurotoxic effect”.
For the compound `Cc1c(O)cccc1CN[C@@H](CSc1ccccc1)[C@H](O)CN1C[C@H]2CCCC[C@H]2C[C@H]1CNC(C)(C)C` [Compound 6, 3-({3-[3-(tert-Butylaminomethyl)octahydroisoquinolin-2-yl]-2-hydroxy-1-phenylsulfanylmethylpropylamino}methyl)-2-methylphenol], the “R4A binding to glomerular antigens” value in series [2] is listed as “decreased the binding of R4A to kidney tissue”. The “Neurotoxic effect of R4A (TUNEL staining, neuronal apoptosis)” value in series [5] was “abrogated this neurotoxic effect”.
As to `CNCCCN[C@H](CN[C@@H](Cc1ccccc1)C[C@H](O)[C@H](Cc1ccccc1)NCCOc1c(C)cccc1C)C(C)C` [Compound 7, 2-[2-(2,6-Dimethylphenoxy)ethylamino]-5-[3-methyl-2-(3-methylaminopropylamino)butylamino]-1,6-diphenylhexan-3-ol], the “R4A binding to glomerular antigens” value in series [2] was “decreased the binding of R4A to kidney tissue”.
As to “saquinavir [Compound 1, reference compound]”, the “Inhibition of R4A / anti-dsDNA antibody binding in ELISA (qualitative)” value in series [1] is “dose-dependently inhibited the binding of anti-dsDNA antibodies to target antigens”. For the same compound, the “R4A binding to glomerular antigens” value in series [2] is listed as “diminished binding to glomerular antigens”.
